Sampled rows, rich in hits. Any-hit rate of the full collection: about 2.7%.
MC4R antagonist: human MC4R antagonism in cAMP assay. MC4R-expressing cells, MTII-stimulated cAMP, LANCE TR-FRET. AID 540295. 0.48% of 360,000 active. P32245. inhibition, % at 6.5 µM;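 active means inhibition above its plate's cutoff, the mean of tested wells on that plate plus 3 SD, cut at about 29% in these data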;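 further: 0% = Melanotan II alone and 100% = Melanotan II plus saturating MCL0020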
Target sequence (P32245 whole entry, looked up): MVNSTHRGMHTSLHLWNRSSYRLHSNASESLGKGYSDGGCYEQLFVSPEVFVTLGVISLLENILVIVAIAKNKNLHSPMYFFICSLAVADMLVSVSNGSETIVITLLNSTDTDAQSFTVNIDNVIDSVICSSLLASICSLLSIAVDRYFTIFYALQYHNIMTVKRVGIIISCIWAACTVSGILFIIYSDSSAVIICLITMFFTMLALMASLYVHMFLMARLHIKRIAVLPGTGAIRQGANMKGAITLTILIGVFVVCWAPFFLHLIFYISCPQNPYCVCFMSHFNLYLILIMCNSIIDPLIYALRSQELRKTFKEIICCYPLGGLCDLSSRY
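System: U2OS cells stably expressing human melanocortin 4 receptor (MC4R). Reagent: Melanotan II challenge after compound preincubation. Doses: 6.5 µM. Times: 30-min compound, 1-h challenge, 1-h detection, room temperature. Measured by: TR-FRET with Eu-cAMP and labeled anti-cAMP, 671 nm. Replicates: singlicate.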
NTR1 agonist: agonists of human neurotensin receptor NTR1. NTR1-U2OS beta-arrestin-GFP spot imaging, agonist mode. P30989. activation, % at 20 µM. 0.17% of 330,000 active. AID 493036;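 active means activation at or above 40% of the spot to cytoplasm intensity ratio, with at least 20 cells analyzed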;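 further: 0% = DMSO without peptide and 100% = 100 nM NTR1 peptide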
MC4R barr agon: human MC4R agonism via beta-arrestin; activation, % at 8.9 µM; U2OS MC4R beta-arrestin complementation, luminescence; percent of melanotan II response, DMSO zero; 0.98% of 360,000 active;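 active means activation above a per-plate cutoff, the mean activation of sample wells on that plate plus 3 SD, cut at about 8% in these data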
Lipid droplet: modulators of hepatic lipid droplet formation | AID 1656 | 0.4% of 240,000 active | AML12 mouse hepatocytes, oleate lipid droplets, BODIPY imaging | inhibition, % at 6.5 µM;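 active means lipid droplet intensity inhibited by at least 50%, with more than 500 cells counted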
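Assay system: AML12 hepatocytes (mouse) / Also added: 100 µM oleic acid challenge / Times: overnight treatment with compound plus oleate / Detection: high-content imaging of BODIPY-stained droplets and DAPI nuclei / Evaluation: % inhibition of lipid droplet signal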
m5-HT2A agonist: activates the mouse 5-HT2A serotonin receptor | 0.66% of 360,000 active | activation, % at 7.6 µM | CHO-K1 mHTR2A beta-arrestin complementation, luminescence; percent of 30 µM serotonin response;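 active means activation above a run cutoff, the mean activation of all tested compounds plus 3 SD, cut at about 14% in these data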;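 further: 0% = plate median of compound wells and 100% = 30 µM serotonin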
PREPL inhibitor: inhibits the human prolyl oligopeptidase-like enzyme; Q4J6C6; recombinant PREPL, fluorescence polarization activity-based probe; inhibition, % at 5.96 µM; 0.68% of 320,000 active; AID 2751; in the data active means inhibition above about 43%;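 further: 0% = enzyme with DMSO and 100% = wells lacking enzyme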
MOR ag counter: counter-screen for mouse HTR2A agonists: human mu opioid receptor agonists. AID 624380. shares compounds with m5-HT2A agonist. U2OS OPRM1 beta-arrestin PathHunter, luminescence; DMSO 0%, DAMGO 9.3 µM 100%. 5.3% of 2,300 active. activation, % at 9.3 µM;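 active means mean activation above the mean of DMSO-only wells plus 3 SD, cut at about 0.5% in these data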
Target sequence (P35372 whole entry, looked up): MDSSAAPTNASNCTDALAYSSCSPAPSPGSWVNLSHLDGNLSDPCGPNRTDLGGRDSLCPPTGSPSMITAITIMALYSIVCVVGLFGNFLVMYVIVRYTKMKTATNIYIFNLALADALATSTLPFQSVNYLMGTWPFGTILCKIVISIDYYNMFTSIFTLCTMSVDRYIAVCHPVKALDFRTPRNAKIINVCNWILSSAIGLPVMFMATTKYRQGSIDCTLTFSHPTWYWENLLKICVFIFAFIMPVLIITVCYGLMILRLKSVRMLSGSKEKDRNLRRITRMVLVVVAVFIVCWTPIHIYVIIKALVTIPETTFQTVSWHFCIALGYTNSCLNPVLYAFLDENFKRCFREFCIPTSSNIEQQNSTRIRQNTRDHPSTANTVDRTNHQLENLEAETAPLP
HTR2A ag conf: mouse HTR2A agonism confirmed; shares compounds with m5-HT2A agonist; CHO-K1 PathHunter beta-arrestin recruitment, luminescence; DMSO 0%, 30 µM serotonin 100%; activation, % at 7.6 µM; 19% of 2,300 active; AID 624381;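 active means mean activation across triplicates above the hit threshold derived in the original primary screen, cut at about 15% in these data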
An asterisk follows results filed as active; . = no result given.

SMILES	MC4R antagonist	NTR1 agonist	MC4R barr agon	Lipid droplet	m5-HT2A agonist	PREPL inhibitor	MOR ag counter	HTR2A ag conf
Clc1cccc(N2CCNCC2)c1	-0.5	-2.6	1.0	.	24.7*	4.8	-0.7	6.7
Cc1ccccc1NC(=O)N1Cc2ccccc2-n2nncc2C1	0.5	.	-2.7	.	1.6	.	.	.
O=C1CC2OCC=C3CN4CCC56c7ccccc7N1C5C2C3CC46O (stereo not drawn)	1.7	.	0.3	.	3.5	.	.	.
Cc1ccccc1C(=O)N1Cc2cnnn2-c2ccccc2C1C#N (stereo not drawn)	4.5	.	2.3	.	4.3	.	.	.
CCOC(=O)c1c(C)n(C(C)C)c2ccc(OC(=O)c3ccc(N4C(=O)CCC4=O)cc3)cc12	6.2	13.0	0.8	10.7	16.1*	16.5	0.4	2.9
CC1=C(C)CN2CC(C#N)=C(N)C2C1 (stereo not drawn)	.	.	.	.	8.4	.	.	.
CCCN(CCC)C1CCc2cccc(O)c2C1 (stereo not drawn)	2.5	2.0	-1.3	.	52.6*	-4.2	-0.8	91.7*
COC(=O)C1=C(c2ccc(OCc3ccccc3)c(F)c2)C[C@@H]2CC[C@H]1N2C	11.7	.	4.1	.	-5.9	.	.	.
Cc1cccc(N2C(=O)NC(=O)/C(=C\c3cnc(-c4ccccc4)nc3)C2=O)c1	9.5	0.3	0.3	-1.2	-1.8	-7.7	.	.
Clc1ccc2[nH]c3c(c2c1)CCNC3	-0.6	-0.9	-0.2	-4.5	16.0*	21.3	-0.5	9.1
C=CCN1CCc2cccc3c2[C@H]1Cc1ccc(O)c(O)c1-3	-10.6	4.3	-0.3	-2.5	54.7*	15.0	1.2*	167.3*
O=C(NCC1=C(c2cccc3ccccc23)C[C@@H]2CC[C@H]1N2Cc1ccco1)c1cccs1	0.9	.	0.8	.	-7.6	.	.	.
S=C=Nc1cccc(C2(N3CCCCC3)CCCCC2)c1	1.4	1.7	-1.5	.	23.7*	39.4	.	-0.5
COC(=O)C1=C(c2ccc(OC(F)(F)F)cc2)C[C@@H]2CC[C@H]1N2C(=O)NCc1cc(C)oc1C(F)(F)F	12.7	-1.0	-2.0	.	-1.0	6.9	.	.
COc1ccc2c(c1)c(C(=O)O)c(C)n2C(C)C	-4.8	0.9	-1.1	-13.4	-3.0	2.3	.	.
CCCCCN1C(=O)c2ccccc2[C@@]2(C(=O)OCC)Cc3cc(OC)ccc3[C@@H]12	.	.	.	.	-3.7	.	.	.
Clc1ccccc1CN1CCN(c2ccccc2)CC1	-4.2	0.9	0.1	24.0	26.6*	8.0	-0.3	53.3*
Cc1cc2c(cc1C)NP(=S)(c1ccccc1)N2	-3.4	.	0.4	.	-4.7	.	.	.
c1cc2c(cc1NC1=NCCO1)CCCC2	3.9	.	-0.5	.	9.6	.	.	.
COc1cccc(N2CCN(Cc3cccc(Cl)c3)CC2)c1	-5.0	0.3	-1.0	.	6.6	16.7	.	.
O=C(O)C(O)(c1ccc(Cl)cc1)C1(O)CCCC1 (stereo not drawn)	1.8	.	1.3	.	1.9	.	.	.
Oc1ccccc1-[n+]1c(-c2ccccc2)cc(-c2ccccc2)c(O)c1-c1ccccc1	10.6	0.5	2.5	.	0.4	-4.4	.	.
CCCN(CCC)C1CCc2ccc(O)cc2C1 (stereo not drawn)	-7.0	2.5	-0.8	.	59.9*	2.2	0.2	179.1*
O=C(O)C(Cl)(Cl)Cl	10.8	-0.3	-0.7	.	22.9*	3.3	0.3	4.4
CCOP(=O)(OCC)OCC	6.2	-1.2	-0.5	.	3.4	2.4	.	.
SMILES	MC4R antagonist	NTR1 agonist	MC4R barr agon	Lipid droplet	m5-HT2A agonist	PREPL inhibitor	MOR ag counter	HTR2A ag conf
CC(C)[C@@]1(NC(=O)[C@@H]2C[C@@H]3c4cccc5[nH]cc(c45)C[C@H]3N(C)C2)O[C@@]2(O)[C@@H]3CCCN3C(=O)[C@H](Cc3ccccc3)N2C1=O	4.1	5.0	-0.8	-25.3	29.8*	21.2	-0.3	83.0*
CN1C(=O)NC(=O)[C@]2(Cc3ccccc3N3CCN(c4ccccc4)CC32)C1=O (stereo partly drawn)	-1.7	-0.8	-1.4	-1.5	16.6*	16.9	-0.2	8.2
CC1=NNC(=O)C1Br (stereo not drawn)	7.5	.	-3.2	.	-1.6	.	.	.
COc1ccc(C(=O)N/N=C/C23CC[C@@H](O)CC2(O)CC[C@@H]2[C@@H]3CCC3(C)C(C4=CC(=O)OC4)CCC23O)cc1 (stereo partly drawn)	2.2	-0.2	6.0	6.7	-0.8	21.0	.	.
O=C1NC(=O)C2(CCN(c3ccccc3)CC2)C(=O)N1	0.8	.	-0.3	.	-0.3	.	.	.
O=C(c1c[nH]cc1-c1ccccc1)c1cccc2ccccc12	1.7	-0.1	2.8	-4.4	20.4*	-23.3	-0.3	6.3
C[C@@H]1O[C@@H](O[C@@H]2C=C3CC[C@@H]4C(CC[C@]5(C)[C@@H](c6ccc(=O)oc6)CC[C@]45O)[C@@]3(C)CC2)[C@H](O)[C@H](O)[C@H]1O (stereo partly drawn)	10.7	-1.3	37.7*	.	18.3*	4.8	6.3*	8.6
COP(=O)(OC)C1(Nc2ccc(C)cc2)CCCCC1	7.7	1.6	0.3	-26.0	15.4*	-0.9	-0.6	-3.2
O=C(NN=Cc1ccc(N(CCCl)CCCl)cc1)c1cc(=O)[nH]c(=O)[nH]1	2.5	.	0.5	.	18.4*	.	-0.8	-1.9
C[C@@H]1O[C@@H](O[C@@H]2C=C3CCC4C(CC[C@]5(C)[C@@H](c6ccc(=O)oc6)CC[C@]45O)[C@@]3(C)CC2)[C@H](O)[C@H](O)[C@H]1O (stereo partly drawn)	3.2	-1.1	25.3*	.	16.2*	-11.0	7.7*	27.9*
CCCCc1ccc2[nH]cc(CCN)c2c1	1.8	1.0	4.9	.	25.7*	11.4	-0.5	50.4*
COc1cc(C(=O)N/N=C/C23CC[C@@H](O)CC2(O)CC[C@@H]2[C@@H]3CCC3(C)C(C4=CC(=O)OC4)CCC23O)ccc1O (stereo partly drawn)	18.9	-0.1	1.7	7.5	14.8*	-4.2	-0.2	-3.1
C[C@@H]1COc2cccc(N3CCN(C)CC3)c2S(=O)(=O)N1	.	.	.	.	-2.5	.	.	.
COc1ccc2[nH]cc(CCN=C(N)N)c2c1	2.0	0.7	2.4	18.7	-2.9	-2.2	.	.
O=C1c2ccccc2-n2nnc(-c3ccccc3)c2C2c3cc(Br)ccc3CCN12 (stereo not drawn)	.	.	.	.	16.3*	.	-0.1	0.4

Source: PubChem BioAssay
